Only some compounds are listed: those with a hit (about 1.9% of all), similar ones and a draw of the others.
APJ agonist: agonists of human APJ apelin receptor; AID 2520; activation, % at 20 µM; CHO-K1 APJ PathHunter beta-arrestin, luminescence; 0% DMSO wells, 100% apelin; P35414; 0.11% of 330,000 active;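 active = activation more than six SD over the plate average, tested at 20 µM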
Target sequence (P35414 whole entry, looked up): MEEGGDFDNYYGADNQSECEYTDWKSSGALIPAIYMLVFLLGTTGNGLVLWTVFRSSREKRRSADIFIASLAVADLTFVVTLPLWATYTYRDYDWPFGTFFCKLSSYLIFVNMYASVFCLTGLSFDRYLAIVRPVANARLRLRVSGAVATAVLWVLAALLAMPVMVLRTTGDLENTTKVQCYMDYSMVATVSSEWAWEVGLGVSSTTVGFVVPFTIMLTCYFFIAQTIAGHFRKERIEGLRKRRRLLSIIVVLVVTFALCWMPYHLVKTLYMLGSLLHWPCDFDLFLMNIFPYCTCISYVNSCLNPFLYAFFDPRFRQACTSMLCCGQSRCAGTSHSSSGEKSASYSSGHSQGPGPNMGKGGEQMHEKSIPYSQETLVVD
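Test system – PathHunter CHO-K1 APJ (AGTRL-1) beta-arrestin reporter cells · Input – 1000 cells/well · Compound – single test compound dose, 20 µM final, 1% DMSO · Times – compound stimulation 90 min at 25 °C, detection 60 min · Technique – beta-gal luminescence · Read-out basis – APJ–arrestin association signal · Control set – negative DMSO alone, positive Apelin-13 at 10 nM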
TAG inh: reduces triacylglycerol accumulation in H9c2 cells; Nile Red lipid (TAG) fluorescence; cells loaded with 200 µM oleic acid; inhibition, % at 12.5 µM; 0.66% of 230,000 active;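 active = pattern-corrected inhibition of lipid staining of at least 50% with the nuclear-stain viability signal not falling by more than 50%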
APJ antag: APJ receptor antagonism; CHO-K1 APJ beta-arrestin complementation, luminescence; P35414; inhibition, % at 20 µM; 0.32% of 330,000 active; AID 2521;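 active = inhibition above about 40% at 20 µM, limit read from the data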;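 also: cells challenged with 10 nM apelin-13 agonist together with compound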
CXCR6 inh: blocks human CXCR6 beta-arrestin recruitment; O00574; 0.36% of 360,000 active; AID 602244; inhibition, % at 20 µM; CHO-K1 PathHunter CXCR6 beta-arrestin, luminescence; in the data active = inhibition above about 34%, passing the limit was not always enough;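 also: antagonist mode with CXCL16 agonist at 10 nM final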
EBI2 block: blocks human EBI2 receptor beta-arrestin signaling; inhibition, % at 5 µM; EBI2 beta-arrestin recruitment, luminescence, 7a,25-OHC stimulated; P32249; 0.81% of 360,000 active; in the data active = inhibition above about 38%;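 also: enzyme fragment complementation signal reports receptor beta-arrestin coupling in cells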
Target sequence (P32249 whole entry, looked up, the tested form may be a part): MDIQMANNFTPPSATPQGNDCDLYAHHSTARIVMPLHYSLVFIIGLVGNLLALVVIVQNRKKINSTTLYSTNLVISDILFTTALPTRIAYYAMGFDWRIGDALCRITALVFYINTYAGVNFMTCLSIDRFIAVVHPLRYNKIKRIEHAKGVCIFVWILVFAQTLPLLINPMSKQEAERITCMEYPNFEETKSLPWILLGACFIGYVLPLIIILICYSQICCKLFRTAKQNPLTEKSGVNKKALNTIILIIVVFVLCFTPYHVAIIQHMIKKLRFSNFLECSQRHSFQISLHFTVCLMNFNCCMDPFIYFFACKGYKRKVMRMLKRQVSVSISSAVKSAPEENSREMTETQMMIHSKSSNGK
CCR6 antag: blocks CCL20-driven beta-arrestin recruitment at human CCR6; P51684; CHO-K1 CCR6 PathHunter beta-arrestin, luminescence, CCL20-stimulated; inhibition, % at 20 µM; 0.49% of 340,000 active; AID 493098;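 active = compounds whose inhibition of the agonist-driven luminescence signal at 20 µM reaches about 50%, limit read from the data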;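 also: cells stimulated with CCL20 at 14 nM final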
EBI2 conf: confirmation of human EBI2 receptor antagonists | shares compounds with EBI2 block | EBI2 beta-arrestin luminescence, 7a,25-OHC antagonism | inhibition, % at 5 µM | 29% of 2,400 active;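 active = inhibition of at least 50%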
EBI2 agonist: activates EBI2, counter-screen for EBI2 antagonists | shares compounds with EBI2 block | EBI2-expressing cells, agonist mode, luminescence, 60 min; 0% vehicle, 100% 7α,25-dihydroxycholesterol control | activation, % at 5 µM | 2,400 tested, under 10 active | AID 652000;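 active = activation of at least 50%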
bGal counter: counter-screen for EBI2 antagonists: E. coli beta-galactosidase inhibition. shares compounds with EBI2 block. purified beta-galactosidase, luminescent Galacton Star, 15 min. inhibition, % at 5 µM. 1% of 2,400 active;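 active = replicate-average signal at least 3 plate SD below neutral wells, shown as high inhibition, flagging enzyme-inhibiting false positives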;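 also: higher means stronger loss of beta-gal luminescence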
Of the large screens only hits and unclear results are named; the others gave an inactive call (follow-up assays come after a bar, where shown).

CC(c1ccccc1)N(CCC(c1ccccc1)C1CCOC(C)(C)C1)C(=O)c1ccco1 (centres undefined)	EBI2 block 44 (no result: TAG inh) | EBI2 conf inactive | EBI2 agonist inactive | bGal counter inactive
Cc1ccc(OCc2nnnn2-c2ccccc2)cc1	EBI2 block 51 (no result: TAG inh) | EBI2 conf inactive | EBI2 agonist inactive | bGal counter inactive
CCN1CCN(c2ccc(S(=O)(=O)N3CCOCC3)cc2NC(=O)/C=C/c2ccc(C)cc2)CC1	EBI2 block 94 | EBI2 conf 91 | EBI2 agonist inactive | bGal counter inactive
COC(=O)c1c(NC(=O)CN2C(=O)c3ccccc3C2=O)sc(Cc2ccc3c(c2)OCO3)c1C	EBI2 block 62.9 | EBI2 conf inactive | EBI2 agonist inactive | bGal counter inactive
CC1CC(C)CN(c2ccc([N+](=O)[O-])cc2-c2nn[nH]n2)C1 (centres undefined)	EBI2 block 74 (no result: TAG inh) | EBI2 conf 51 | EBI2 agonist inactive | bGal counter inactive
O=C(/C=C/c1ccc(Cl)cc1)N1CCN(c2c(Cl)cccc2[N+](=O)[O-])CC1	EBI2 block 98 (no result: TAG inh) | EBI2 conf 91 | EBI2 agonist inactive | bGal counter inactive
O=C(Cc1ccccc1)Nc1ccccc1N1CCN(c2ccccc2)CC1	EBI2 block 40.6 (no result: TAG inh) | EBI2 conf inactive | EBI2 agonist inactive | bGal counter inactive
CCCOc1ccc(C(=O)N2CCN(c3ccc(N)cc3Cl)CC2)cc1	EBI2 block 70 | EBI2 conf 52 | EBI2 agonist inactive | bGal counter inactive
CCOc1cc(S(=O)(=O)N2CC=C(c3ccc(F)cc3)CC2)c(OCC)cc1-n1cnnn1	none (no result: TAG inh)
Cc1ccc(C)c(N(C(=O)c2csnn2)C(C(=O)NC2CCCC2)c2cccnc2)c1 (centres undefined)	none (no result: TAG inh)
Oc1ccc(-c2cnc3c(Nc4cccc(OC(F)(F)C(F)F)c4)nccn23)cc1	EBI2 block 73 (no result: APJ agonist, APJ antag, CCR6 antag) | EBI2 conf inactive | EBI2 agonist inactive | bGal counter inactive
CCOc1ccc(NC(=S)N(CCOC)C(C)c2ccco2)cc1 (centres undefined)	EBI2 block 54.8 | EBI2 conf inactive | EBI2 agonist inactive | bGal counter inactive
CCOC(=O)c1[nH]c2ccc(OCC)cc2c1CCCN1C(=O)c2ccccc2C1=O	EBI2 block 46 (no result: TAG inh) | EBI2 conf inactive | EBI2 agonist inactive | bGal counter inactive
N#C/C(=C\c1ccccc1)C(=O)Nc1cc(S(=O)(=O)N2CCOCC2)ccc1N1CCCC1	EBI2 block 75 | EBI2 conf 66 | EBI2 agonist inactive | bGal counter inactive
COC(=O)c1c(NC(=O)CN2CCN(Cc3ccc4c(c3)OCO4)CC2)sc(C)c1C	none (no result: TAG inh)
Cc1ccccc1-n1nc2c(c1NC(=O)CC(C)C)CS(=O)C2 (centres undefined)	none (no result: TAG inh)
C(=N\N(c1ccccc1)c1ccccc1)/c1ccc(N2CCOCC2)s1	EBI2 block 56 (no result: TAG inh) | EBI2 conf inactive | EBI2 agonist inactive | bGal counter inactive
O=C1COc2ccc(-c3csc(=Nc4ccc(OC(F)F)cc4)n3CC3CCCO3)cc2N1 (centres undefined)	EBI2 block 70, CCR6 antag 72 (no result: TAG inh) | EBI2 conf 55 | EBI2 agonist inactive | bGal counter inactive
O=C(/C=C1\NC2(CCCC2)Cc2ccccc21)N1CCOCC1	none (no result: TAG inh)
O=C(NCCc1c[nH]c2ccccc12)C(=O)NCC(c1ccco1)N1CCN(c2ccccc2)CC1 (centres undefined)	EBI2 block 36 (no result: TAG inh) | EBI2 conf inactive | EBI2 agonist inactive | bGal counter inactive
COc1ccc(C(C)=NNc2ccc([N+](=O)[O-])cc2S(=O)(=O)Nc2ccccc2C(=O)O)c(OC)c1	none
COc1ccc(CN(C(=O)/C=C/C(=O)c2ccc(OC)cc2O)C(C(=O)NC2CCCCC2)c2ccncc2)cc1 (centres undefined)	none (no result: TAG inh)
C[C@@H](C(=O)Nc1ccc2ccccc2c1)[C@@H]1C[C@@]1(C)[C@@H](NC(=O)c1cnccn1)c1ccccc1	EBI2 block 74.6 | EBI2 conf inactive | EBI2 agonist inactive | bGal counter inactive
O=C1C=C(OCCF)CC(c2ccc(Br)cc2)O1 (centres undefined)	none (no result: APJ agonist, TAG inh, APJ antag, CXCR6 inh, CCR6 antag)
Cn1cccc1CC(=O)N/N=C\c1ccccc1	EBI2 block 43.9 (no result: TAG inh) | EBI2 conf inactive | EBI2 agonist inactive | bGal counter inactive
N#Cc1nc(Cc2cccc3ccccc23)oc1NCc1ccc(F)cc1	EBI2 block 45 | EBI2 conf inactive | EBI2 agonist inactive | bGal counter inactive
COc1ccc(S(=O)(=O)N2CCC(C(=O)NCc3ccncc3)CC2)cc1	none (no result: TAG inh)
O=C(CNC(=O)c1ccc(Br)o1)Nc1ccc(F)c(S(=O)(=O)N2CCOCC2)c1	none
CC1CCCC(NC(=O)COC(=O)c2cc3ccccc3oc2=O)C1C (centres undefined)	none
COc1ccc(CCNC(=S)Nc2ccc(C(C)C)cc2)cc1	none
CCc1ccc(Oc2coc3cc(OCC(=O)Nc4cc(C)ccc4C)ccc3c2=O)cc1	EBI2 block 52 | EBI2 conf inactive | EBI2 agonist inactive | bGal counter inactive
O[C@@H](c1cc(C(F)(F)F)nc2c(C(F)(F)F)cccc12)[C@H]1CCCCN1	none
Cc1nc(CSc2ccc(Cl)cc2)cc(NCc2ccccc2)n1	EBI2 block 47 | EBI2 conf inactive | EBI2 agonist inactive | bGal counter inactive
CN(C)c1ccc(C(=O)c2ccc(O)cc2O)cc1	none
COc1ccc(NC(=O)N2CCCC(c3ccccc3)C2)cc1 (centres undefined)	none (no result: TAG inh)
NC(=O)CSc1nnc(-c2ccc(O)cc2)n1Cc1ccco1	none
C=CCc1cccc(CNc2nc3ccccc3n2CCN2CCOCC2)c1O	EBI2 block 83 (no result: TAG inh) | EBI2 conf 84 | EBI2 agonist inactive | bGal counter inactive
Cc1sc2nc(C(C)C)nc(SCC(=O)N3CCOCC3)c2c1C	none (no result: TAG inh)
COc1ccc(-c2csc(C(C)(NC(C)=O)c3ccccc3)n2)cc1 (centres undefined)	none (no result: APJ agonist, APJ antag, CCR6 antag)
Cn1c(NCCc2ccncc2)nc2cc(-c3ccsc3)sc2c1=O	none (no result: APJ agonist, APJ antag, CCR6 antag)
O=C(O)/C=C/c1ccc([N+](=O)[O-])o1	none
Nc1ccc(Nc2nc(-c3cc4ccccc4oc3=O)cs2)cc1	none
Cc1cc(C)n(-c2ccc(Cl)c(C(=O)O)c2)n1	none
O=C(COC(=O)CCC1CCCC1)Nc1ccc(F)cc1	none
Cc1cccc(CCNC(=O)C2CCC(CNS(=O)(=O)c3cccs3)CC2)c1 (centres undefined)	none
CNC(C)C(=O)NC(C(=O)NC(C)C(=O)Nc1cccc2ccccc12)C(C)C (centres undefined)	none (no result: APJ agonist, APJ antag, CCR6 antag)
CC(C)CC(=O)N1CCN(C(=O)c2ccc(-c3ccccc3)cc2)CC1	EBI2 block 73.6 (no result: TAG inh) | EBI2 conf inactive | EBI2 agonist inactive | bGal counter inactive
